In publication PMC10905627 (Oncogene, 2018):

What was measured:
[1] = Toxicity studies in NSG mice; assay type: in vivo
[2] = biological target: T1, ALK2/ACVR1 (Homo sapiens, UniProt Q04771); experiment: IC50 kinase assay ALK2; assay type: biochemical; conditions: ATP 10 μM
T1 sequence (Q04771 21-509): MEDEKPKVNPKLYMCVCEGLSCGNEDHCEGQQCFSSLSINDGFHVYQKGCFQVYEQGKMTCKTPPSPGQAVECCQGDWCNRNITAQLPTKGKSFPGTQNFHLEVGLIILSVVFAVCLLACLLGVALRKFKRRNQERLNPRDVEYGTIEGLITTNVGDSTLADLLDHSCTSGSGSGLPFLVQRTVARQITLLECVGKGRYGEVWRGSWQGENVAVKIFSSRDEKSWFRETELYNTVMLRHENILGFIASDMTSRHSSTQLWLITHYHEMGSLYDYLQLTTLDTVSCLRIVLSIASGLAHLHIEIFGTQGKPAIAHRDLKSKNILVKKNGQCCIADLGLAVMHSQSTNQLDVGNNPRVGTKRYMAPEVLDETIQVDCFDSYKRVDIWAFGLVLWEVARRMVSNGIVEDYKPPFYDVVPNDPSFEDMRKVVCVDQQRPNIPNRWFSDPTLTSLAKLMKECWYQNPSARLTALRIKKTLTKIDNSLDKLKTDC

[3] = test system: caspase-3, PARP in H1299 cells; experiment: Western blot of activated caspase-3 and PARP; assay type: cell-based, human; conditions: H1299, 3 days
How it was run: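 H1299 cells treated with test compound, and total protein quantified by BCA. Lysates separated by SDS-PAGE onto nitrocellulose and blocked at least 2 h. Probed overnight at 4 °C with rabbit monoclonal anti-activated caspase-3 and anti-PARP, with actin or GAPDH as loading control. Secondary antibody 1 h at room temperature, then enhanced chemiluminescence detection.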

[4] = test system: Id1 promoter; experiment: Id1-luciferase reporter assay in H1299 cells; assay type: cell-based, human; conditions: H1299 cells stably expressing reporter, 48 h
How it was run: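 H1299 cells stably carrying an Id-1 promoter–luciferase reporter were exposed to test compound for 48 h. Cells were then lysed and luminescence read on a luminometer. The experiment was run twice.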

[5] = biological target: ALK6/BMPR1B (Homo sapiens, UniProt O00238); experiment: IC50 kinase assay ALK6; assay type: biochemical; conditions: ATP 10 μM
[6] = test system: H1299 lung cancer cells; experiment: Cell viability; assay type: cell-based, human
[7] = biological target: ALK3/BMPR1A (Homo sapiens, UniProt P36894); experiment: IC50 kinase assay ALK3; assay type: biochemical; conditions: ATP 10 μM
[8] = Metabolic stability in mouse liver microsomes; assay type: in vitro ADME
[9] = test system: H1299 tumors; experiment: H1299 tumor xenografts in NSG mice without immune cells; assay type: in vivo, mouse
[10] = test system: H1299 tumors; experiment: H1299 tumor xenografts in humanized NSG mice; assay type: in vivo, mouse
[11] = test system: H1299 cells; experiment: TUNEL assay; assay type: cell-based, human; conditions: H1299, 24 h
[12] = test system: H1299 cells; experiment: Annexin V / 7-AAD staining; assay type: cell-based, human; conditions: H1299, 2.5 μM, 48 h, vs DMSO
How it was run: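 H1299 cells in six-well plates exposed to DMSO or test compound at 2.5 μM for 48 h. They were then stained with labeled Annexin V and 7-AAD per kit instructions and analysed by flow cytometry. 7-AAD-positive, Annexin V-negative cells counted as necrotic. Experiments run at least 3 times.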

[13] = Pharmacokinetics in BALB/c mice; assay type: in vivo, mouse
[14] = test system: Id1, TAK1, XIAP in H1299 tumors; experiment: Western blot of BMP downstream targets in H1299 tumor xenografts; assay type: in vivo, mouse; conditions: NSG mice, 4 days
How it was run: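 Xenografts made by intradermal flank injection of 2 million H1299 cells into NSG mice. At about 4 mm × 4 mm, mice received test compound at 3 or 10 mg/kg twice daily, or DMSO, for four days. Tumor protein (BCA-quantified) run on SDS-PAGE and blotted to nitrocellulose. Probed with anti-Id1, anti-pTAK1 and anti-XIAP (primary overnight at 4 °C), then ECL detection.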

[15] = NSG mice, IP 3 mg/kg, 10 mg/kg twice daily for 4 days
[16] = treatment day 21, IHC image analysis

Sequence of ALK3/BMPR1A (P36894 24-532): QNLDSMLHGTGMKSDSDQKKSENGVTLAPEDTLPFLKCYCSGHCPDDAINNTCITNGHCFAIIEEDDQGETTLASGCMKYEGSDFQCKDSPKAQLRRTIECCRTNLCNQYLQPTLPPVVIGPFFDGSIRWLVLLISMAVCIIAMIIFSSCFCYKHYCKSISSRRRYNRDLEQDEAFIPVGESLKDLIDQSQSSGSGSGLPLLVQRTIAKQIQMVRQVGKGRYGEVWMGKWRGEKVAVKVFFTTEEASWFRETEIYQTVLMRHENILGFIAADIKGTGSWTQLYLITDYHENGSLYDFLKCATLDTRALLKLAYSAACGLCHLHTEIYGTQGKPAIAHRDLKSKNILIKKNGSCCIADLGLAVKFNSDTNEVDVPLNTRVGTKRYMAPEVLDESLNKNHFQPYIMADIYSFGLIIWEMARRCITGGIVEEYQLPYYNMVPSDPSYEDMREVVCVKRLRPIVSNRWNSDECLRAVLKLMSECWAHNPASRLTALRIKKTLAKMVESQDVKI
Sequence of ALK6/BMPR1B (O00238 14-502): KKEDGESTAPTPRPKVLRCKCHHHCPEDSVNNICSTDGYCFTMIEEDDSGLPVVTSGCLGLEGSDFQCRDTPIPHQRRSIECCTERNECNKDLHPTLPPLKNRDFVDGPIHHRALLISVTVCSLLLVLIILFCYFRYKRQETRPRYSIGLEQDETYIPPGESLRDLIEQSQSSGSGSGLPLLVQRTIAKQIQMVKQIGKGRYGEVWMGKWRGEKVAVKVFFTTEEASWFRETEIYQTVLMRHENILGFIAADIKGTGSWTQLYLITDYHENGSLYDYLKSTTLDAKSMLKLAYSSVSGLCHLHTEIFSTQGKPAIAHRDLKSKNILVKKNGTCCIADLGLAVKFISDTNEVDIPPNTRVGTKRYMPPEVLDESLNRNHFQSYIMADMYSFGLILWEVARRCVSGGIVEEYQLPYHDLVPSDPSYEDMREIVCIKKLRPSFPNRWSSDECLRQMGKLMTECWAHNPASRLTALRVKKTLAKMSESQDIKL

c1ccc2c(-c3cnn4cc(-c5ccc(OCCN6CCCCC6)cc5)cnc34)ccnc2c1 [JL5]
signs of toxicity (anorexia, lethargy, loss of weight) ([1]; 21-day studies, 10 mg/kg intraperitoneal twice daily): no signs of toxicity
blood chemistry screen vs DMSO [1, 15]: no significant difference
histological examination of livers, lungs, kidneys [1, 15]: did not reveal any evidence of toxicity
systemic toxicity (loss of appetite, anorexia, lethargy) [1, 15]: no evidence of systemic toxicity
IC50 ALK2/ACVR1 [2]: single digit nanomolar
IC50 ([2]; read-out: IC50 ALK2/ACVR1): 1 nM
activation of caspase-3 and cleavage of PARP [3]: induced the activation of caspase-3 and cleavage of PARP
expression of the Id1-luciferase reporter [4]: dose-related decrease
IC50 ALK6/BMPR1B [5]: single digit nanomolar
IC50 ([5]; read-out: IC50 ALK6/BMPR1B): 2 nM
cell death, JL5 compared with DMH2 ([6]; H1299, 2.5 μM, 3 days): same amount of cell death
dead and live cells vs DMSO control ([6]; H1299, 7 days): majority of the H1299 cells treated with JL5 were dead
IC50 ALK3/BMPR1A [7]: single digit nanomolar
IC50 ([7]; read-out: IC50 ALK3/BMPR1A): < 5 nM
ClearanceINT [8]: 129 mL/min/kg
intrinsic clearance lower than that of DMH2 [8]: 48%
regression in tumor size ([9]; 10 mg/mL, from treatment day 5 to day 14): ~ 35%
tumor cell death or proliferation (H&E, Ki67) ([9]; after 21 days of treatment): No significant differences
size and weight of tumors vs vehicle control ([10]; 10 mg/kg twice daily, 13 days): significant difference in the size and weight
regression in tumor size ([10]; 10 mg/kg twice daily, from treatment day 7 to day 12): ~ 35%
necrotic cells compared to control tumors ([10]; 13 days, H&E image analysis): twice the number of necrotic cells
cell death by H&E staining ([10]; 21 days): no noteworthy histomorphological differences
proliferation of tumor cells (Ki67) ([10]; 21 days): significant reduction in proliferation
increase in CD3+ cells within tumor vs DMSO control [10, 16]: 67%
increase in CD4+ cells within tumor vs DMSO control [10, 16]: 80%
DNA double-stranded breaks (TUNEL) [11]: induces DNA double-stranded breaks
percentage of cells in late apoptosis / necrosis (Annexin V, 7-AAD) [12]: significant increase in the percentage of cells in late stages of apoptosis as well as necrosis
AUCinf ([13]; i.v., 2 mg/kg): 381 ng·h/mL
AUClast ([13]; i.v., 2 mg/kg): 349 ng·h/mL
C0/Cmax ([13]; i.v., 2 mg/kg): 568 ng/mL
CL ([13]; i.v., 2 mg/kg): 194 mL/min/kg
T1/2 ([13]; i.v., 2 mg/kg): 34.2 min
Vss ([13]; i.v., 2 mg/kg): 8.78 L/kg
AUCinf ([13]; p.o.): 1,645 hr×ng/mL
AUClast ([13]; p.o.): 1,605 hr×ng/mL
C0/Cmax ([13]; p.o.): 1,282 ng/mL
expression of Id1 in tumors ([14]; 3 mg/mL): feedback increase in the expression of Id1
protein expression of Id1, TAK1, XIAP in tumors ([14]; 10 mg/kg): decreased protein expression of Id1 and TAK1 but not XIAP
